# Hits are enriched below; roughly 2.8% of the tested compounds scored in any of these assays.
# HTR2A ag = activates the mouse 5-HT2A serotonin receptor | P35363 | CHO-K1 mHTR2A beta-arrestin complementation, luminescence; percent of 30 µM serotonin response | activation, % at 7.6 µM | 360,000 compounds, 0.66% hits | AID 624169;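 active means activation above a run cutoff, the mean activation of all tested compounds plus 3 SD, cut at about 14% in these data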;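 further: 0% = plate median of compound wells and 100% = 30 µM serotonin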
# MC4R antag cAMP = blocks human MC4R cAMP signaling. inhibition, % at 6.5 µM. AID 540295. MC4R-expressing cells, MTII-stimulated cAMP, LANCE TR-FRET. 360,000 compounds, 0.48% hits;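 active means inhibition above its plate's cutoff, the mean of tested wells on that plate plus 3 SD, cut at about 29% in these data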;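 further: 0% = Melanotan II alone and 100% = Melanotan II plus saturating MCL0020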
# Target sequence (P32245 whole entry, looked up): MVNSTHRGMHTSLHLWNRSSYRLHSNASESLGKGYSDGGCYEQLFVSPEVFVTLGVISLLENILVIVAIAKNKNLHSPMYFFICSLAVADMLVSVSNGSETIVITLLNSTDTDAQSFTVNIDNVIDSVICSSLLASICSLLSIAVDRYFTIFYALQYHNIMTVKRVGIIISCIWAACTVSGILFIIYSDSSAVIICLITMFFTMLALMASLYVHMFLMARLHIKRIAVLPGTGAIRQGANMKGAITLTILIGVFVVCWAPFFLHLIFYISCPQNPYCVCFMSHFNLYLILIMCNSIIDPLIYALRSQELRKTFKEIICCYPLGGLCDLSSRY
#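 Assay system: U2OS-MC4R stable cell line; Also added: Melanotan II; Technique: Eu-cAMP/anti-cAMP TR-FRET, emission 671 nm; Times: 30-min compound, 1-h challenge, 1-h detection, room temperature.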
# EBI2 block = blocks human EBI2 receptor beta-arrestin signaling; P32249; EBI2 beta-arrestin recruitment, luminescence, 7a,25-OHC stimulated; inhibition, % at 5 µM; 360,000 compounds, 0.81% hits; AID 651636; in the data active means inhibition above about 38%;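 further: enzyme fragment complementation signal reports receptor beta-arrestin coupling in cells; 0% = agonist plus DMSO wells and 100% = wells without agonist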
# MC4R ag barr = agonists of human melanocortin 4 receptor (MC4R) beta-arrestin; P32245; U2OS MC4R beta-arrestin complementation, luminescence; percent of melanotan II response, DMSO zero; activation, % at 8.9 µM; 360,000 compounds, 0.98% hits; AID 540308;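 active means activation above a per-plate cutoff, the mean activation of sample wells on that plate plus 3 SD, cut at about 8% in these data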
# MOR ag counter = counter-screen for mouse HTR2A agonists: human mu opioid receptor agonists; AID 624380; U2OS OPRM1 beta-arrestin PathHunter, luminescence; DMSO 0%, DAMGO 9.3 µM 100%; shares compounds with HTR2A ag; 2,300 compounds, 5.3% hits; activation, % at 9.3 µM;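 active means mean activation above the mean of DMSO-only wells plus 3 SD, cut at about 0.5% in these data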
# HTR2A ag conf = confirmation of mouse HTR2A serotonin receptor agonists; AID 624381; CHO-K1 PathHunter beta-arrestin recruitment, luminescence; DMSO 0%, 30 µM serotonin 100%; activation, % at 7.6 µM; 2,300 compounds, 19% hits; shares compounds with HTR2A ag;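 active means mean activation across triplicates above the hit threshold derived in the original primary screen, cut at about 15% in these data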
# Active calls of the source: *; nt = no result given.
SMILES,HTR2A ag,MC4R antag cAMP,EBI2 block,MC4R ag barr,MOR ag counter,HTR2A ag conf
CSc1ccc(CCNC(=O)CCc2nnc3ccc(N4CCCCC4)nn23)cc1,20*,3,4,-2,0.7*,5
O=C(Cn1cncn1)N/N=C/c1ccncc1,23*,8,-8,1,0,3
COc1ccc2oc(C(=O)Nc3nc4ccccc4[nH]3)c(C)c2c1,149*,-4,16,-4,0,56*
Nc1ncnc2c1ncn2[C@@H]1O[C@H](C(=O)N2CCC[C@@H]2C(=O)OCc2ccccc2)[C@@H](O)[C@H]1O,15*,nt,0,nt,0,-1
Cc1[nH]c2ccccc2c1C(=O)COC(=O)C1CC(O)CN1S(=O)(=O)c1ccc(Cl)cc1 (configuration not stated),15*,-1,-16,0,0,5
O=C(C1CCCCC1)N1C[C@@H](O)[C@H](n2cc(C3CC3)nn2)C[C@@H]1c1ccccc1,0,-1,-3,1,nt,nt
CC(=O)c1cn(CC(=O)Nc2ccccc2)c2ccccc12,20*,3,-7,-2,-1,1
CCCCCC1C(C(=O)OCC)C(=O)NC1(C(=O)OCC)C(=O)OCC (configuration not stated),-1,-1,6,2,nt,nt
CCCCNC(=O)C(NC(=O)c1ccc(C)cc1)C(=O)c1ccccc1 (configuration not stated),-2,nt,-2,nt,nt,nt
Cn1c(N)c(C(=O)COC(=O)c2ccccc2C(=O)c2ccc(Cl)cc2)c(=O)n(C)c1=O,-2,7,7,-1,nt,nt
O=C(NCc1ccncc1)c1ccc(S(=O)(=O)Nc2ccccc2)cc1,15*,4,-12,-1,0,-5
C[C@H](O)c1[nH]c2cc(F)ccc2c1[C@H](C)O,20*,3,-3,0,0,-5
Fc1cccc(F)c1/C=N/Nc1ccccn1,14*,-5,-2,-2,-1,-3
Cc1ccc(CN2CCN(c3ccccn3)CC2)s1,49*,-2,-4,-1,0,103*
CN1C2C=C3C(C#N)=C(N)C(C#N)(C#N)[C@@H](c4ccc(Cl)cc4)[C@@H]3C1CC2 (some centres not stated),-5,16,32,-1,nt,nt
C[C@H](CO)N1C[C@H](C)[C@H](CN(C)C(=O)Nc2ccc(C(F)(F)F)cc2)OCc2cnnn2CCCC1=O,5,3,-11,0,nt,nt
Cc1ccc(Nc2ccc([N+](=O)[O-])nc2[N+](=O)[O-])cc1,15*,-1,-10,-1,0,-4
CN1CCc2cc(O)c(O)cc2C(c2ccccc2)C1 (configuration not stated),17*,-1,-14,0,0,78*
Cc1cccc(NC(=O)C2Cc3ccccc3O/C2=N\O)c1 (configuration not stated),16*,2,5,1,-1,-3
O=C(CN1CCN(c2cccc(Cl)c2)CC1)c1ccc(O)cc1O,2,-2,-1,-3,nt,nt
Cn1cc(-c2ccccc2C(N)=O)c(=O)c2cc(Cl)ccc21,2,9,0,0,nt,nt
CC1CC(C)CN(C(=O)c2ccc3ccccc3c2)C1 (configuration not stated),-5,0,10,-3,nt,nt
Cc1ccc(OCCNC(=O)[C@H]2O[C@@H](n3ccc(=O)[nH]c3=O)[C@H](O)[C@@H]2O)cc1C,43*,nt,3,nt,0,-4
c1ccc2cc(CN3CCOCC3)ccc2c1,20*,6,-10,-1,-1,-4
O=S(=O)(c1ccccc1)N1CCN(c2nc(-c3cccnc3)nc3ccccc23)CC1,11,11,-5,3,nt,nt
SMILES,HTR2A ag,MC4R antag cAMP,EBI2 block,MC4R ag barr,MOR ag counter,HTR2A ag conf
COC(=O)c1cc(=O)nc2sc(-c3ccc(F)cc3)nn12,4,-1,-7,1,nt,nt
CC1(C(=O)Nc2ccccc2)Cc2c(-c3cccc(C(F)(F)F)c3)ccnc2O1 (configuration not stated),-1,1,1,4,nt,nt
COc1ccc(NC(=O)CCCNC(=O)c2ccc(Cl)cc2)cc1S(=O)(=O)N1CCOCC1,15*,0,-7,-2,-1,-2
CCCCn1c(N)c(N(C(=O)CSc2nncn2-c2ccccc2C)C2CCCC2)c(=O)[nH]c1=O,6,9,-8,0,nt,nt
Fc1ccc(-c2ccc3nccn3c2)cc1Cl,-2,4,-5,0,nt,nt
COc1ccc(OC)c(CN2CCN(C(=O)c3ccco3)CC2)c1,16*,2,1,3,1.2*,34*
COC(=O)c1cc(-c2ccc3c(c2)OCO3)nc2ccccc12,2,3,-4,0,nt,nt
CCSc1nnc(NC(=O)C2CCCCC2C(=O)O)s1 (configuration not stated),2,2,5,0,nt,nt
COc1cccc(-c2oc3c(c2C#CCCO)C(O)CCC3)c1 (configuration not stated),-2,nt,-4,nt,nt,nt
CNc1cncc(-c2cccc(C(=O)N(C)C)c2)n1,2,1,-1,-1,nt,nt
COc1ccc(C2=NCCn3nc4ccccc4c32)cc1,6,-4,-3,0,nt,nt
O=C(COC(=O)/C=C/c1ccccc1[N+](=O)[O-])NC(=O)NC1CCCC1,4,-1,-7,1,nt,nt
O=C1C=C(c2ccc3c(c2)OCCO3)C[C@@H](c2ccc(F)cc2)C1,4,0,13,1,nt,nt
O=C(CNS(=O)(=O)c1ccccc1)NCC(=O)N1CCCCC1,5,4,-4,-1,nt,nt
O=C(O)/C=C/c1cn(Cc2ccccc2)nc1-c1ccccc1,-1,13,3,0,nt,nt
COc1ccc2[nH]cc(CCN=C3SCC(=O)N3C)c2c1,18*,3,1,-2,0,3
O=S(=O)(c1ccc2nnn(O)c2c1)N1CCCCC1,20*,6,4,-2,-1,-5
O=C(O)CCC(=O)N1CCN(c2nc3ccccc3s2)CC1,45*,7,2,0,0,12
O=C1CCNc2c(Cl)cccc21,15*,24,1,-1,-1,2
COc1cccc(COC(=O)C(Cc2ccccc2)NC(=O)c2ccco2)c1 (configuration not stated),17*,18,1,-1,0,9
